Among the data in ChEMBL document CHEMBL4609987, “Structure-activity relationship study of the pyridine moiety of isothiazolo[4,3-b]pyridines as antiviral agents targeting cyclin G-associated kinase” (Bioorg Med Chem, 2020) are IC50, EC50 and CC50 values, retold here.

Structures are written as SMILES.

Data set [1] addresses T1, Cyclin-G-associated kinase (Homo sapiens, UniProt O14976).
T1 sequence (O14976 whole entry): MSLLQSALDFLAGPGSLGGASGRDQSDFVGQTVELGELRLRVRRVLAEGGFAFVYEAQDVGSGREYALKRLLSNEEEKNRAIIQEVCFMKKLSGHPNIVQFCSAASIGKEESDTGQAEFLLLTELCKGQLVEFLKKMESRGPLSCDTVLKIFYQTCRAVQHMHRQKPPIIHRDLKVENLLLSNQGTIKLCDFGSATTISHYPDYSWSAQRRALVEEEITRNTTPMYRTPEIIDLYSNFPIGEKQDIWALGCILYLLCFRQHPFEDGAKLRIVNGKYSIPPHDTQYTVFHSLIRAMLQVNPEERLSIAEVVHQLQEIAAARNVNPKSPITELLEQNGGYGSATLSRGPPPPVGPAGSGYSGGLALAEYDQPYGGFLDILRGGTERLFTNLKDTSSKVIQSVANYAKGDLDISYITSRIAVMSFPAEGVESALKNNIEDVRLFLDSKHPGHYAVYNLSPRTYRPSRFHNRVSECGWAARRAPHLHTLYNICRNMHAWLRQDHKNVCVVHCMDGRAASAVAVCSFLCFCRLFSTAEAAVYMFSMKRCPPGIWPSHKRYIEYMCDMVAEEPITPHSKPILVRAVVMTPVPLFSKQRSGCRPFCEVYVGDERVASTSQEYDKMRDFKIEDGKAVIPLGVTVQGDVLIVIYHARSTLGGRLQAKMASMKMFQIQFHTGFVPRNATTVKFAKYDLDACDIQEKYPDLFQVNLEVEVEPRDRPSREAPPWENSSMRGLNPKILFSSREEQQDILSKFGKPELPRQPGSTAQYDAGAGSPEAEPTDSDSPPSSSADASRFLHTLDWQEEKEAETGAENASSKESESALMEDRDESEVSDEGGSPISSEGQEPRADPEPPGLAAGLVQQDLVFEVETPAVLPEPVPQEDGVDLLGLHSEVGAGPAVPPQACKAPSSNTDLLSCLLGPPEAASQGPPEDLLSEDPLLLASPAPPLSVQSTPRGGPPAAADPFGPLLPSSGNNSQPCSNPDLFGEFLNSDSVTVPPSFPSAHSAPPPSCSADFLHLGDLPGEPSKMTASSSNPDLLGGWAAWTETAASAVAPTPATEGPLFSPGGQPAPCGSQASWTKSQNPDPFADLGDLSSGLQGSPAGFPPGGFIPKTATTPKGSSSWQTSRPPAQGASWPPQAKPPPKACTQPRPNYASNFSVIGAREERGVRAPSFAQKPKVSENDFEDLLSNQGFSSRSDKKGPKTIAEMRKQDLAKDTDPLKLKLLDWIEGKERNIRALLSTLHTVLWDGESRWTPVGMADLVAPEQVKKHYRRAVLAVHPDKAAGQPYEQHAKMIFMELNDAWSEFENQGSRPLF
Put plainly: Inhibition of tracer 222 binding to recombinant human GST-tagged GAK (1 to 329 residues) expressed in insect cells incubated for 1 hr by Lanthascreen assay. (In general: In TR-FRET formats the signal depends on donor and acceptor labels being close together.)

Another data set deals with dengue virus type 2. Nature of the data set: Antiviral activity against Dengue virus 2 infected in human HuH7 cells incubated for 48 hrs by luciferase reporter gene assay. The note with it: Huh-7, 48 h.
Data set [2] in a line: Cytotoxicity against human HuH7 cells assessed as reduction in cell viability incubated for 48 hrs by alamar blue reagent based cell viability assay. More on the design: species or system Huh-7. The essentials: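 Run in parallel on the same DENV2-infected Huh7 cultures (MOI 0.05, 4 h infection). Viability measured with AlamarBlue per the manufacturer's protocol, with fluorescence detected at 560 nm. CC50 calculated as the half-maximal cytotoxic concentration.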

`COc1cc(-c2cnc3c(N4C[C@@H](C)O[C@@H](C)C4)snc3c2)ccc1N`: the half-inhibitory concentration (IC50) (in general, the concentration that inhibits the measured activity by half) in data set [1] came out at 0.0394 µM. Further, the EC50 (in general, the concentration giving half of the maximal effect) in the data set with dengue virus type 2 turned out to be 0.82 µM. The 50% cytotoxic concentration (CC50) (usually the concentration at which the toxic effect on the cells reaches its halfway point) at 48 h in data set [2] is greater than 25 µM.

For `COc1cc(-c2cnc3c(N4C[C@@H](C)O[C@@H](C)C4)snc3c2)ccc1C(=O)NCc1ccccc1`, in the data set on dengue virus type 2, the half-maximal effective concentration (EC50) was 5.83 µM. For the same compound, in data set [2], the CC50 at 48 h was greater than 10 µM.

For the compound `C[C@@H]1CN(c2snc3cc(/C=C/c4ccccc4)cnc23)C[C@H](C)O1`, in data set [1], the IC50 is greater than 3.33 µM.

In the data set on dengue virus type 2, `COc1cccc(-c2ccc3nsc(N4C[C@@H](C)O[C@@H](C)C4)c3n2)c1` gave a half-maximal effective concentration (EC50) greater than 10 µM. For the same compound, the CC50 at 48 h in data set [2] is greater than 10 µM.

Regarding `C[C@@H]1CN(c2snc3cc(C#Cc4ccccc4)cnc23)C[C@H](C)O1`, the IC50 in data set [1] was greater than 10 µM.

Regarding `COc1ccc(-c2ccc3nsc(N4C[C@@H](C)O[C@@H](C)C4)c3n2)cc1OC`, the EC50 with dengue virus type 2 amounted to 1.05 µM. For the same compound, in data set [2], the CC50 at 48 h is greater than 10 µM.

In the data set on dengue virus type 2, `COc1cc(-c2cnc3c(N4C[C@@H](C)O[C@@H](C)C4)snc3c2)cc(OC)c1OC` came in with an EC50 of 2.79 µM. Besides, the CC50 at 48 h in data set [2] is greater than 10 µM.

In the data set on dengue virus type 2, `COc1cc(-c2cnc3c(N4C[C@@H](C)O[C@@H](C)C4)snc3c2)ccc1C(=O)N1CCCC1` registered a 50% effective concentration (EC50) of 8.85 µM. The cytotoxic concentration (CC50) at 48 h in data set [2] was greater than 10 µM.

In the case of `COc1cc(-c2cnc3c(N4C[C@@H](C)O[C@@H](C)C4)snc3c2)ccc1C(=O)Nc1ccccc1`, in data set [1], the IC50 is greater than 0.37 µM.

On to `COc1cc(-c2cnc3c(N4C[C@@H](C)O[C@@H](C)C4)snc3c2)ccc1C(=O)O`, for which, in the data set on dengue virus type 2, the EC50 was greater than 10 µM. For the same compound, the 50% cytotoxic concentration (CC50) at 48 h in data set [2] was greater than 10 µM.

Regarding `COc1cc(-c2cnc3c(N4C[C@@H](C)O[C@@H](C)C4)snc3c2)ccc1C(N)=O`, in the data set with dengue virus type 2, the EC50 was found to be 10.1 µM. In data set [2], the CC50 at 48 h was greater than 10 µM.

`COc1ccc(-c2cnc3c(N4C[C@@H](C)O[C@@H](C)C4)snc3c2)cn1`: in data set [1], the IC50 was greater than 3.33 µM.

With `C[C@@H]1CN(c2snc3ccc(-c4ccc(C(F)(F)F)cc4)nc23)C[C@H](C)O1`, the IC50 in data set [1] was greater than 0.37 µM.

As for `C#Cc1cccc(Nc2ncnc3cc(OCCOC)c(OCCOC)cc23)c1` [ERLOTINIB], it took 1.22 µM to reach a half-maximal effect in the data set with dengue virus type 2 (EC50). Besides, the half-maximal cytotoxic concentration (CC50) at 48 h in data set [2] is greater than 10 µM.
